# An excerpt weighted towards active compounds, which were near 5% of everything screened.
# Beta apoptosis: beta cell apoptosis inhibition | INS-1E cytokine-induced death, ATP luminescence, 48 h; percent of positive-control rescue, neutral wells zero | 300,000 compounds, 0.8% hits | protection from apoptosis, % (test concentration not listed);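 active = Every replicate reaches about 75%, or at least half do and their mean reaches it too, limit read from the data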;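 note: 0% = cytokine-treated negative control wells and 100% = positive control rescue; higher means more ATP so stronger rescue from cytokine killing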
# Mdm2-MdmX inh: inhibitors of human Mdm2/MdmX interaction | SaOS-2 split-luciferase Mdm2/MdmX complementation, luminescence | inhibition, % at 8 µM | 330,000 compounds, 3% hits | AID 485346;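 active = inhibition of at least 50% at 8 µM in the primary screen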
# UPR CHOP act: apoptotic UPR (CHOP) activation. CHO-CHOP luciferase reporter, luminescence; percent of tunicamycin response over DMSO baseline. activation, % at 10 µM. 330,000 compounds, 0.34% hits;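 active = at 10 µM dose, activation of 40% or more, normalized to positive control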;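 note: 100% = tunicamycin at 10 µg/mL and 0% = DMSO alone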
#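 Material: CHO-CHOP cells, stable luciferase reporter of PERK-eIF2a-CHOP signalling; quantity: 500 reporter cells seeded per well; buffer or medium: F12 medium containing 10% fetal bovine serum; compound: one dose, 10 µM in 0.5% DMSO; incubation: 6 h compound treatment, 37 °C; measured by: Steady-Glo luciferase luminescence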
# CSC inhib: blocks cancer stem cells; cancer stem cell-like cells viability, luminescence; inhibition, % at 7.5 µM; 300,000 compounds, 1.1% hits; AID 2717; in the data active = inhibition above about 75%; tested in HMLE shEcad cells
# XBP1 UPR activ: adaptive UPR (XBP1) activation; activation, % at 20 µM; 330,000 compounds, 0.33% hits; CHO-XBP1 luciferase reporter, IRE1-XBP1 UPR activation, luminescence; percent of tunicamycin response, DMSO as zero; AID 463104;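 active = versus positive control, 20 µM dose yields 30% or more activation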;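 note: 100% = tunicamycin at 10 µg/mL and 0% = DMSO only wells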
#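 assay system = CHO-XBP1 luciferase reporter cells | amount = 1000 cells/well | buffer or medium = F12 plus 10% FBS | compound dosing = single point, 20 µM final compound, 1% DMSO | incubation = 16-18 h cell attachment at 37 °C, then 6 h compound exposure | detection = Steady-Glo luminescence read | controls = tunicamycin 10 µg/mL and vehicle-only wells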
# T cruzi inh: T. cruzi replication inhibition | T. cruzi beta-gal in NIH3T3, luminescence, 90 h | inhibition, % (concentration not given with the values) | 300,000 compounds, 1.4% hits;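 active = mean inhibition across valid replicates above about 55%, limit read from the data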;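 note: signal also drops with host cell toxicity which is not excluded here; 0% = plate median of DMSO wells and 100% = zero luminescence signal; higher percent means less beta-gal luminescence so fewer parasites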
#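 Material: NIH/3T3 host cells with β-galactosidase reporter T. cruzi; Input: 5,000 host fibroblasts per well; Medium: DMEM, 2% fetal bovine serum; Compound: 50 nL DMSO compound solution per well; Schedule: 3 h host attachment, then at least 90 h co-culture; Detection: luminescent β-galactosidase signal after 60 min lysis.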
# Mdm2-MdmX conf: confirmation of human Mdm2/MdmX interaction inhibitors; 10,000 compounds, 55% hits; shares compounds with Mdm2-MdmX inh; Mdm2-MdmX binding, luminescent assay; inhibition, % at 8 µM; in the data active = inhibition above about 40%
# FLuc counter: inhibits full-length luciferase, flagging false Mdm2/MdmX hits; shares compounds with Mdm2-MdmX inh; SaOS-2 full-length luciferase counterscreen, luminescence; inhibition, % at 8 µM; 6,200 compounds, 77% hits;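 active = mean inhibition at 8 µM reaching about 37%, which flags the compound as non-specific, limit read from the data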;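 note: p53-null SaOS-2 cells with luciferase driven by a doxycycline-inducible promoter; compound on cells about two nights before reading with doxycycline added after day one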
# Numbers without * were called inactive; ? = inconclusive; . = no result shown.
SMILES,Beta apoptosis,Mdm2-MdmX inh,UPR CHOP act,CSC inhib,XBP1 UPR activ,T cruzi inh,Mdm2-MdmX conf,FLuc counter
CC(C)(C)NC(=O)COC(=O)c1ccc2c(c1)C(=O)N(Cc1ccco1)C2=O,3,-19,1,-3,-1,-7,.,.
NC1=NC(=Nc2ccc(Cl)cc2)c2ccccc21,-7,55*,6,28,5,-10,-12,.
Cc1ccccc1COC(=O)c1nn(-c2ccccc2)nc1N,1,-19,0,.,7,-7,.,.
CCOc1ccc(Br)cc1C1=CC(=O)C[C@H](c2ccc(OC)cc2)C1,9,55*,1,82*,2,.,48*,48*
O=C(Nc1ccccc1[N+](=O)[O-])C1=C(O)CCn2c1nc1ccccc12,23,71*,2,2,7,6,18,.
Fc1ccc(C2c3[nH]c4ccccc4c3CCN2Cc2cccn2-c2ncccn2)cc1 (stereo not drawn),4,78*,0,-8,-2,70*,62*,61*
Cc1cc(C)nc(-n2ncc3c2CC(c2ccccc2)CC3=O)n1 (stereo not drawn),1,12,-3,4,2,7,.,.
CC(=O)[C@H]1CC[C@H]2[C@@H]3CCC4=CC(=O)CC[C@]4(C)[C@H]3CC[C@]12C,-3,25,3,-5,-6,9,.,.
Cc1nn(C)c(C)c1/C=C(/C(=O)C(C)(C)C)n1cncn1,-22,15,2,-10,-5,-32,.,.
CCc1ccc(C(O)(CC(C)C)C(CN2CCOCC2)c2ccccc2)cc1 (stereo not drawn),4,83*,-1,50,2,3,85*,27
COC1=C(c2ccccc2)C(=O)c2ccccc2C1=O,13,-13,0,-3,-3,-27,.,.
CCOc1cc(/C=N\NC(=O)c2ccc(NC(=O)C(C)(C)C)cc2)ccc1OC(=O)c1ccc(C)cc1,8,34,6,2,5,39,.,.
Cc1ccc(NC(=O)CN2C(=O)S/C(=C\c3ccccn3)C2=O)cc1C,0,68*,2,-14,-3,.,29,.
COCCNC(=S)N/N=C(\C)c1ccc(-n2ccnc2)cc1,15,-1,-1,-2,2,-19,.,.
Cc1cc(O)c(C(=O)/C=C/c2cccc([N+](=O)[O-])c2)c(=O)o1,-10,13,1,10,-3,-3,.,.
CCOC(=O)C1(CC2CC2)CCN(Cc2ccc3cccc(F)c3n2)CC1,9,3,2,1,1,36,.,.
CCn1c(SCC#N)nc2ccccc2c1=O,-5,17,-2,-12,1,-11,.,.
COc1ccc(/C=N/Nc2cc(C)nc3ccc(OC)cc23)c(OC)c1,117*,100*,21,101*,5,58*,99*,51*
O=C(Nc1nnc(-c2ccccc2SCc2ccccc2F)s1)Nc1ccccc1F,25,79*,-2,9,0,-3,66*,101*
C(=C\c1ccc2ccccc2n1)/c1ccccc1,13,-84,-5,24,-8,-18,.,.
COc1ccc(OC)c(C2C(C(=O)c3ccccc3)=C(C)Nc3nc4ccccc4n32)c1 (stereo not drawn),.,98*,19,4,26,69*,76*,80*
Cc1ccnc(NC(=O)CSc2cc(=O)n(C)c3ccccc23)c1,-15,83*,-2,?,-3,13,76*,127*
CCN1C(=O)CSc2ccc(C(=O)NC3CCCCC3)cc21,3,-1,1,1,1,12,.,.
Oc1cc(Nc2ccncc2)cc2cccnc12,-2,38,1,.,5,.,.,.
CC(=O)Nc1nc2ccccc2n1Cc1ccccc1C,-13,79*,1,.,8,31,59*,71*
SMILES,Beta apoptosis,Mdm2-MdmX inh,UPR CHOP act,CSC inhib,XBP1 UPR activ,T cruzi inh,Mdm2-MdmX conf,FLuc counter
C[C@]12C(=O)N(c3ccc(C(F)(F)F)cc3)C(=O)N1[C@H]1c3ccccc3OC[C@@H]1[C@H]2c1ccccc1,1,57*,-2,8,0,.,8,.
COc1ccc(N2CC(NC(=O)c3ccc4ccccc4c3)CC2=O)cc1OC (stereo not drawn),16,26,0,-10,-5,-3,.,.
CN(C)CCCNc1ncnc2oc(-c3ccccc3)c(-c3ccccc3)c12,2,66*,0,15,4,42,39,64*
Cn1c(SCC(=O)NCC2CCCO2)ncc(C(=O)Nc2ccc(F)cc2)c1=O (stereo not drawn),.,11,21,-15,-5,-6,.,.
O=C(CNC(=O)c1ccc(S(=O)(=O)N2CCCC2)cc1)N/N=C/c1ccc(Cl)cc1Cl,-15,26,0,.,-2,7,.,.
COC(=O)c1cnc(Oc2ccc(NC(=O)NC(=O)c3c(OC)cccc3OC)cc2)cc1C(F)(F)F,33,76*,2,41,21,29,58*,80*
O=C(c1ccc(S(=O)(=O)c2ccccc2Cl)c([N+](=O)[O-])c1)N1CCCCCC1,35,51*,0,21,-3,-9,25,.
CCOC(=O)N1CCN(C(=O)c2cc(-c3ccncc3)nc3ccccc23)CC1,9,57*,2,31,-2,26,66*,55*
Cc1ccc(C(=O)NCC(=O)N2CCCC(C(F)(F)F)C2)s1 (stereo not drawn),.,5,1,-7,2,3,.,.
O=C1c2ccccc2C(=O)C1c1ccnc2ccccc12,35,45,-7,15,-5,37,.,.
COC(=O)c1cccc(Nc2c3c(nc4ccccc24)CCC3)c1,.,64*,3,.,3,17,68*,63*
CCN1CCCC1CN(Cc1cc2ccc(C)cc2[nH]c1=O)C(=S)Nc1ccc(F)cc1 (stereo not drawn),5,60*,1,-6,2,27,35,63*
N#Cc1ccc(C(=O)Nc2cc(S(=O)(=O)Nc3ccc(Cl)cc3)ccc2N2CCCCC2)cc1,12,-3,0,35,-2,30,.,.
C1CCC(C(CC2CCCCN2)C2CCCCC2)CC1 (stereo not drawn),90*,100*,8,99*,11,56*,99*,24

# Source: PubChem BioAssay
